Data: publication PMC2826548 (Journal of structural biology, 2009)
Where two headings read alike, the source gives them in different places.

How the values were obtained:
[1] = target: Human K2Pg(C4G/E56D/L72Y), isolated kringle 2 domain of human plasminogen (human); test: SPR
[2] = target: Human K2Pg(C4G/E56D/L72Y), isolated kringle 2 domain of human plasminogen (human); test: AUC
[3] = target: Human K2Pg(C4G/E56D/L72Y), isolated kringle 2 domain of human plasminogen (human)
[4] = target: T1, K2Pg (Homo sapiens, UniProt P00747, C188G/E240D/L256Y); test: SPR binding of VEK-30 variants to immobilized K2Pg
T1 sequence (P00747 184-262 C188G/E240D/L256Y): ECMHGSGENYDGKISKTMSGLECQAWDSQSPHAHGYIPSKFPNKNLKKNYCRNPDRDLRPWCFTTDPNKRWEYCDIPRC
Summary of the method: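 Recombinant peptide analytes (GB1-fusion, thrombin-cleaved, GS N-terminal remnant) were run at 25 °C. K2Pg at 100 μg/ml in 0.1 M NaOAc pH 4.0 was amine-coupled (NHS/EDC, ethanolamine block). A K2Pg-free reference cell was subtracted. KD = kd/ka.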

[5] = target: T1, K2Pg; details: variant kringle vs K2Pg parent; ref [5]; cited from earlier work
[6] = Sedimentation equilibrium analytical ultracentrifugation; type: physicochemical; details: sedimentation equilibrium (and NMR correlation time)
[7] = tested on: other isolated Pg kringle domains; details: cited from earlier work
[8] = CD α-helix content of VEK-30 peptides in absence of K2Pg; type: physicochemical; details: 222 nm, 30 μM peptide, 100 mM sodium phosphate, pH 7.4, room temperature
Summary of the method: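 Recombinant peptides (His6-GB1 fusion expressed in E. coli BL21(DE3), thrombin-cleaved, GS N-terminal remnant; variants by site-directed mutagenesis; integrity checked by MALDI-TOF). Spectra recorded 200–250 nm in a 1 mm quartz cell without K2Pg. Concentration set by A280. Helix fraction derived from mean residue ellipticity at 222 nm as f_α = (−[θ]222 − 2340)/30,300.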

| Substance | Kd [1] [µM] | koff [1] [s⁻¹] | kon [1] [M⁻¹ s⁻¹] | further results |
| --- | --- | --- | --- | --- |
| VEK-30[D7N] (peptide) | 1.94 | 0.0704 | 36200 | – |
| VEK-30[D7A/E9A] (peptide) | 0.371 | 0.0967 | 261000 | – |
| VEK-30[D7A] (peptide) | 0.446 | 0.0561 | 126000 | – |
| VEK-30, 30-amino acid residue internal peptide from the streptococcal M-like plasminogen binding protein PAM | 0.065 | 0.0293 | 454000 | stoichiometry N (VEK-30 per K2Pg) [2]: 1; stoichiometry N (VEK-30 per K2Pg) [1]: 1; Kd [3]: 0.04 µM |
| VEK-30[D7N/E9Q] (peptide) | 1.71 | 0.086 | 50400 | – |
| H-GSVEKLTADAELQRLKNERHEEAELERLKSEY-OH [VEK-30] | – | – | – | koff ([4]; pH 7.4, read-out: koff (dissociation rate constant)): 0.0293 s⁻¹; kon ([4]; pH 7.4, read-out: kon (association rate constant)): 454000 M⁻¹ s⁻¹; affinity enhancement of K2Pg(C4G/E56D/L72Y) compared with K2Pg parent [5]: approximately 15 fold; association state in solution [6]: monomeric form; specificity of binding to Pg for the kringle 2 domain ([7]; background statement in Introduction, no reference printed in that sentence): highly specific; affinity for the other isolated Pg kringle domains ([7]; ref [5],[33]): no measurable affinity; Apo-helicity (% α-helix in absence of K2Pg) [8]: 34% |
